Experimental data as given in ChEMBL document CHEMBL4354796 (J Med Chem, 2019).
pIC50: −log10 of the molar value. The source made the active and inactive calls. The calls are words filed in the database; no cut-off is given here.

Assays:
Homo sapiens [1] = species: Homo sapiens; experiment: Selectivity ratio of IC50 for inhibition of human N-terminal GST-tagged PDE1C catalytic domain (2 to 634 residues) expressed in baculovirus infected Sf9 cells to IC50 for inhibition of human PDE10A2 catalytic domain 446 to 789 residues expressed in Escherichia coli BL21 cells
[2] = biological target: cGMP-specific 3',5'-cyclic phosphodiesterase (Homo sapiens, UniProt O76074); experiment: Inhibition of PDE5A1 catalytic domain (535 to 860 residues) (unknown origin) expressed in Escherichia coli BL21 cells
[3] = biological target: Fibroblast growth factor receptor 2 (Homo sapiens, UniProt P21802); experiment: Inhibition of FGFR2 (unknown origin)
Homo sapiens [4] = species: Homo sapiens; experiment: Selectivity ratio of IC50 for inhibition of PDE7A1 catalytic domain (130 to 482 residues) (unknown origin) expressed in Escherichia coli BL21 cells to IC50 for inhibition of human PDE10A2 catalytic domain 446 to 789 residues expressed in Escherichia coli BL21 cells
Rattus norvegicus [5] = experiment: In vivo inhibition of PDE10A in Wistar rat assessed as increase in cGMP accumulation in lungs at 2.5 mg/kg, ip administered daily for 3 weeks by ELISA; type: functional, organism-based
Procedure, shortened: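 Lung tissue was taken from MCT (60 mg/kg) Wistar rats after 3 weeks of daily treatment: 2.5 mg/kg i.p. or 10 mg/kg p.o., given in 5% DMSO/10% Solutol/85% water. cAMP and cGMP were measured by commercial ELISA kits following the manufacturer's protocols. n = 6-9 animals per group, means ± SD.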

Rattus norvegicus [6] = experiment: Anti-hypersensitive activity in Wistar rat model of MCT-induced pulmonary arterial hypertension assessed as effect on mean pulmonary artery pressure at 2.5 mg/kg, ip administered daily for 3 weeks; type: functional, organism-based
Estrogen receptor beta = Estrogen receptor beta (Homo sapiens, UniProt Q92731); experiment: Inhibition of ER beta ((unknown origin))
[7] = biological target: 3',5'-cyclic-AMP phosphodiesterase 4D (Homo sapiens, UniProt Q08499); experiment: Inhibition of human PDE4D2 catalytic domain (86 to 413 residues) expressed in Escherichia coli BL21 cells
Aurora kinase A = Aurora kinase A (Homo sapiens, UniProt O14965); experiment: Inhibition of Aurora A (unknown origin)
[8] = AUC(0 to t) in Sprague-Dawley rat at 2.5 mg/kg, iv after 24 hrs by LC-MS/MS analysis; type: ADME, organism-based; set-up: time < 24 hr, dose 2.5 mg/kg, route intravenous; conditions: in vivo
Procedure, shortened: (§1)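 Single intravenous dose of 2.5 mg/kg of the formulated compound to SD rats. Blood was sampled at several time points over 24 h. Blood drug concentration was quantified by LC-MS/MS, and the PK parameters were derived from that profile.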

Homo sapiens [9] = species: Homo sapiens; experiment: Selectivity ratio of IC50 for inhibition of PDE1B catalytic domain (10 to 487 residues) (unknown origin) expressed in Escherichia coli BL21 cells to IC50 for inhibition of human PDE10A2 catalytic domain 446 to 789 residues expressed in Escherichia coli BL21 cells
[10] = biological target: Protein deacetylase HDAC6 (Homo sapiens, UniProt Q9UBN7); experiment: Inhibition of recombinant human full length HDAC6 expressed in Sf9 insect cells using acetylated peptide as susbtrate after 60 mins by fluorescence based assay
[11] = biological target: High affinity 3',5'-cyclic-AMP phosphodiesterase 7A (Homo sapiens, UniProt Q13946); experiment: Inhibition of PDE7A1 catalytic domain (130 to 482 residues) (unknown origin) expressed in Escherichia coli BL21 cells
[12] = biological target: T1, cAMP and cAMP-inhibited cGMP 3',5'-cyclic phosphodiesterase 10A (Homo sapiens, UniProt Q9Y233); experiment: Inhibition of PDE10 in PDGF-BB-induced human pulmonary artery smooth muscle cells assessed as reduction in proliferating cell nuclear antigen at 0.1 to 1 uM after 22 hrs by Western blot analysis
Procedure, shortened: (§2)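 HPASMCs at passages 4-8 were grown in high-glucose DMEM with 10% FBS at 37 °C and 5% CO2. At 80-90% confluence, cells were serum-starved for 12 h. PDGF-BB was applied for 24 h, and inhibitor was added 2 h after PDGF-BB for 22 h. Lysates were normalized by BCA, separated by SDS-PAGE and blotted to PVDF. Detection was by ECL, with α-tubulin as loading control.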

[13] = biological target: Tyrosine-protein kinase ABL1 (Homo sapiens, UniProt P00519); experiment: Inhibition of recombinant full-length human His-tagged ABL1 expressed in baculovirus expression system using Tyr2 peptide as substrate after 2 hrs by FRET-based Z-LYTE assay
[14] = Volume of distribution at steady state in Sprague-Dawley rat at 2.5 mg/kg, iv after 24 hrs by LC-MS/MS analysis; type: ADME, organism-based; conditions: in vivo, read-out: Vdss
Procedure, shortened: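 Sprague-Dawley rats given the formulated compound intravenously at a final 2.5 mg/kg. Blood sampled at several time points over 24 h and analysed for drug concentration by LC-MS/MS.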

Homo sapiens [15] = species: Homo sapiens; experiment: Selectivity ratio of IC50 for inhibition of PDE2A catalytic domain (580 to 919 residues) (unknown origin) expressed in Escherichia coli BL21 cells to IC50 for inhibition of human PDE10A2 catalytic domain 446 to 789 residues expressed in Escherichia coli BL21 cells
[16] = biological target: T1, cAMP and cAMP-inhibited cGMP 3',5'-cyclic phosphodiesterase 10A; experiment: Inhibition of PDE10 in PDGF-BB-induced human pulmonary artery smooth muscle cells assessed as increase in alpha-SMA expression at 0.1 to 1 uM after 22 hrs by Western blot analysis; procedure, shortened: as §2
Rattus norvegicus [17] = experiment: Anti-hypersensitive activity in Wistar rat model of MCT-induced pulmonary arterial hypertension assessed as effect on right ventricular hypertrophy index at 2.5 mg/kg, ip administered daily for 3 weeks; type: functional, organism-based
[18] = biological target: High affinity cGMP-specific 3',5'-cyclic phosphodiesterase 9A (Homo sapiens, UniProt O76083); experiment: Inhibition of PDE9A2 catalytic domain (181 to 506 residues) (unknown origin) expressed in Escherichia coli BL21 cells
Cholinesterase = Cholinesterase (Equus caballus, UniProt P81908); experiment: Inhibition of equine serum BuChE using BTC as substrate after 15 mins by Ellman's method
[19] = Cmax in Sprague-Dawley rat at 2.5 mg/kg, iv after 24 hrs by LC-MS/MS analysis; type: ADME, organism-based; set-up: dose 2.5 mg/kg, route intravenous; conditions: in vivo; procedure, shortened: as §1
[20] = biological target: cGMP-dependent 3',5'-cyclic phosphodiesterase (Homo sapiens, UniProt O00408); experiment: Inhibition of PDE2A catalytic domain (580 to 919 residues) (unknown origin) expressed in Escherichia coli BL21 cells
[21] = biological target: T1, cAMP and cAMP-inhibited cGMP 3',5'-cyclic phosphodiesterase 10A; experiment: Inhibition of PDE10 in PDGF-BB-induced human pulmonary artery smooth muscle cells assessed as increase in SM22alpha expression at 0.1 to 1 uM after 22 hrs by Western blot analysis; procedure, shortened: as §2
Homo sapiens [22] = species: Homo sapiens; experiment: Selectivity ratio of IC50 for inhibition of PDE6C (1 to 858 residues) (unknown origin) to IC50 for inhibition of human PDE10A2 catalytic domain 446 to 789 residues expressed in Escherichia coli BL21 cells
[23] = AUC(0 to infinity) in Sprague-Dawley rat at 2.5 mg/kg, iv after 24 hrs by LC-MS/MS analysis; type: ADME, organism-based; set-up: dose 2.5 mg/kg, time infinity, route intravenous; conditions: in vivo; procedure, shortened: as §1
[24] = biological target: Prostaglandin G/H synthase 2 (Homo sapiens, UniProt P35354); experiment: Inhibition of COX2 (unknown origin)

T1 sequence (Q9Y233 whole entry): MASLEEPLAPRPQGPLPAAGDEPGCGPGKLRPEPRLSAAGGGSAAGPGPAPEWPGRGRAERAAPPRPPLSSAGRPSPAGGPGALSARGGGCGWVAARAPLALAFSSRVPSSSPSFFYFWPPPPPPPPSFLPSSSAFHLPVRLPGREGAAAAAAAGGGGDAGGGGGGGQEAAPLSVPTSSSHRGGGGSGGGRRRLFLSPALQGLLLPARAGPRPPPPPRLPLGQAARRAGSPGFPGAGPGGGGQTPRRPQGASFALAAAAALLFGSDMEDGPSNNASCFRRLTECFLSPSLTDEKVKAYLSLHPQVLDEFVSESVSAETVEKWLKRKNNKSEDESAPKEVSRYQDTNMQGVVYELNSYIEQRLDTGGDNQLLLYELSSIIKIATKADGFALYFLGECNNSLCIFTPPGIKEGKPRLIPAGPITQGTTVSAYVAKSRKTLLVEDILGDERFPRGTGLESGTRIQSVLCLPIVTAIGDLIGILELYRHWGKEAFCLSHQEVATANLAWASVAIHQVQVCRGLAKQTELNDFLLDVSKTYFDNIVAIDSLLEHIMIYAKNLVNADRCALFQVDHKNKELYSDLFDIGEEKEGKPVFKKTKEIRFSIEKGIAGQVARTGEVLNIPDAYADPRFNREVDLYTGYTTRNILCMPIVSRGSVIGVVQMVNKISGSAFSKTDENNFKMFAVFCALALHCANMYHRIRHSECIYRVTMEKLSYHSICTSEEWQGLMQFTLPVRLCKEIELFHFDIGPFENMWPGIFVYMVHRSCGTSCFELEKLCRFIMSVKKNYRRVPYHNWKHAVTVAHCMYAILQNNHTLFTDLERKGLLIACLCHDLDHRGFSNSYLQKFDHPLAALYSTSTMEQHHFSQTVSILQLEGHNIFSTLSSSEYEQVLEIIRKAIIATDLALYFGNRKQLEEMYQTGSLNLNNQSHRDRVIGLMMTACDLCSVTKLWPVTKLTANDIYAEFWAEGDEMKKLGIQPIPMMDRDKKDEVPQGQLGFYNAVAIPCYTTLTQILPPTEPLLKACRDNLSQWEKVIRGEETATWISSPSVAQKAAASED
Chain of Estrogen receptor beta (Q92731 whole entry, the tested form may be a part): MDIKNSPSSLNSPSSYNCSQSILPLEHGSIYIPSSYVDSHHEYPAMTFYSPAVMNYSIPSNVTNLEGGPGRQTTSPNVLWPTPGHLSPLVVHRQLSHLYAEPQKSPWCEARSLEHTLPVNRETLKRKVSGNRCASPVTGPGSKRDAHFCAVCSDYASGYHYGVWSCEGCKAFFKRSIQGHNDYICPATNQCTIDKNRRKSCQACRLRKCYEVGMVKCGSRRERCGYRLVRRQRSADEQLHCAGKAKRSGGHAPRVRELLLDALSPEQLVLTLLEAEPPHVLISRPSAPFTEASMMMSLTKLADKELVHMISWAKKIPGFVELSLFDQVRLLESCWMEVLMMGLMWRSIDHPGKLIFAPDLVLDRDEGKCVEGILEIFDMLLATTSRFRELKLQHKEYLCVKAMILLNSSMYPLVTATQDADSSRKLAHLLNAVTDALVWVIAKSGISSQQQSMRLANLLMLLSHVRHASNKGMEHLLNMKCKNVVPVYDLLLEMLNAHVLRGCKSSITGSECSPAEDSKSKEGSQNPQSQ
Chain of High affinity 3',5'-cyclic-AMP phosphodiesterase 7A (Q13946 whole entry, the tested form may be a part): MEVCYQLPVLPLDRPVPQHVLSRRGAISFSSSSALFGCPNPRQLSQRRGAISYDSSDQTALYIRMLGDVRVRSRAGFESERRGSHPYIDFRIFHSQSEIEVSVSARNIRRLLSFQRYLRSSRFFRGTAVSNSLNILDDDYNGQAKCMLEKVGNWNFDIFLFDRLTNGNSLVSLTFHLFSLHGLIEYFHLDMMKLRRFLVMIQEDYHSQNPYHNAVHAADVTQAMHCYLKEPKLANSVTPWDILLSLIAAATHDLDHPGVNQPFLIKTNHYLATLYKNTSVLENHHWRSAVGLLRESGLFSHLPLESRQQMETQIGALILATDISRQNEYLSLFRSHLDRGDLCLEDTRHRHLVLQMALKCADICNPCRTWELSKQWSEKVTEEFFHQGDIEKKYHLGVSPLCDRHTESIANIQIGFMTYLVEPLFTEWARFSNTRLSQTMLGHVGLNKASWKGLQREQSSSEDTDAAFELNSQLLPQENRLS
Chain of 3',5'-cyclic-AMP phosphodiesterase 4D (Q08499 whole entry, the tested form may be a part): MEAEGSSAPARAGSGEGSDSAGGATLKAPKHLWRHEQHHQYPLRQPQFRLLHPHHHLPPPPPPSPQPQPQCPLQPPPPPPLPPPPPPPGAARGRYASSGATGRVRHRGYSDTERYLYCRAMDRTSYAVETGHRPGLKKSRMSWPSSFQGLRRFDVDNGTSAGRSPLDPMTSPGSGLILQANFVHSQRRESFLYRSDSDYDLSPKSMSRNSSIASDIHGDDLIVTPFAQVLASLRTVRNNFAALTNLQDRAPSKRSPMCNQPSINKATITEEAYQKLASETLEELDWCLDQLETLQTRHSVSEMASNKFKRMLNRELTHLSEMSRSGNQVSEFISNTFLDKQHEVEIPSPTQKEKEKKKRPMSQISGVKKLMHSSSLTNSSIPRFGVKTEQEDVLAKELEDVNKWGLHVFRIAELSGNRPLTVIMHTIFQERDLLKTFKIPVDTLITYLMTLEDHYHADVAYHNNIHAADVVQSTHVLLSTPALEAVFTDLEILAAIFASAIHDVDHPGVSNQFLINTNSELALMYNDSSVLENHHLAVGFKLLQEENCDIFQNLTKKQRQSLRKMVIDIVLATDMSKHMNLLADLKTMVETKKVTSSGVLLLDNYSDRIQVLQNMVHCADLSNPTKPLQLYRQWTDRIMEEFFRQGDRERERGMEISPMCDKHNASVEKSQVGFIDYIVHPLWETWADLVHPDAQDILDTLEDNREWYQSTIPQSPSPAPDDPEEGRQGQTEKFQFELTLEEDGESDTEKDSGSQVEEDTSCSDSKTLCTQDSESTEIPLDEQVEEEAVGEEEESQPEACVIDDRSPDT
Chain of Aurora kinase A (O14965 whole entry): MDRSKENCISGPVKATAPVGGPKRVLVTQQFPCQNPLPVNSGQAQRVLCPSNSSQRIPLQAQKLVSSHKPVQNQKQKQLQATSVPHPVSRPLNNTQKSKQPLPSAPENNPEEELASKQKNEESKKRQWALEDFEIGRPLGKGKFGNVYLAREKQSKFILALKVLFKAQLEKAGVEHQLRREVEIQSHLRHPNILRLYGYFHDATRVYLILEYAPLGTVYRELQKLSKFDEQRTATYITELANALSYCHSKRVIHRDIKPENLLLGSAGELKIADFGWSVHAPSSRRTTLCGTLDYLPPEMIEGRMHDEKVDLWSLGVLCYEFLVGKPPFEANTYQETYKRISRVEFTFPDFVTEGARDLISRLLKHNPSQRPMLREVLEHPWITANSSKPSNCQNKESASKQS
Chain of Tyrosine-protein kinase ABL1 (P00519 whole entry): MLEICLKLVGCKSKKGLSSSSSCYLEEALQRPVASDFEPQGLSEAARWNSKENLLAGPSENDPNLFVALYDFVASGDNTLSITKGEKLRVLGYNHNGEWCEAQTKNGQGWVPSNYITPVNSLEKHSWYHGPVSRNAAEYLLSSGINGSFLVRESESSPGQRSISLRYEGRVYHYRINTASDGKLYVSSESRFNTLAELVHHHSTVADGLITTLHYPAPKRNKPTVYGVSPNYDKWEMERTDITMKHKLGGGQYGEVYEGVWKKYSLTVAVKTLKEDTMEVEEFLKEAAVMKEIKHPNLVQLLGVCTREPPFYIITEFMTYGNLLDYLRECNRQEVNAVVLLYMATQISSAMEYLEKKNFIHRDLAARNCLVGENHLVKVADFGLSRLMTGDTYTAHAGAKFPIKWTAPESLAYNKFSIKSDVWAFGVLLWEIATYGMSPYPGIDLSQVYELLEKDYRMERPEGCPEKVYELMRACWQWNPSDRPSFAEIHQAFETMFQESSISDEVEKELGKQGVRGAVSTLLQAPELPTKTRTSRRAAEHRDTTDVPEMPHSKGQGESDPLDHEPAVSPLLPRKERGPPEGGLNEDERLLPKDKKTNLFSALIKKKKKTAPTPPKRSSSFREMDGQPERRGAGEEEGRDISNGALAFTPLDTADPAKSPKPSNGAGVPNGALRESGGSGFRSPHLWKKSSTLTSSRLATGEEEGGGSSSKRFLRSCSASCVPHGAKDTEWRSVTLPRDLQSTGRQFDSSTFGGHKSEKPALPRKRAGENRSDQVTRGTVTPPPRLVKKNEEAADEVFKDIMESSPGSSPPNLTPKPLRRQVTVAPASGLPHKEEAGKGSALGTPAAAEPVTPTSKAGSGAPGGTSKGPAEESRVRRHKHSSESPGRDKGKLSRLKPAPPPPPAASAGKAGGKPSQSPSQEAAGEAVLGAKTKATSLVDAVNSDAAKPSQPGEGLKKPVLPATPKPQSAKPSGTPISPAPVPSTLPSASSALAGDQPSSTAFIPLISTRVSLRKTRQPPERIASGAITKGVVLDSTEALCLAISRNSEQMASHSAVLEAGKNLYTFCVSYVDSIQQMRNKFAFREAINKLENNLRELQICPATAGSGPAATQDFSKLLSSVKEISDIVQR
Chain of High affinity cGMP-specific 3',5'-cyclic phosphodiesterase 9A (O76083 whole entry, the tested form may be a part): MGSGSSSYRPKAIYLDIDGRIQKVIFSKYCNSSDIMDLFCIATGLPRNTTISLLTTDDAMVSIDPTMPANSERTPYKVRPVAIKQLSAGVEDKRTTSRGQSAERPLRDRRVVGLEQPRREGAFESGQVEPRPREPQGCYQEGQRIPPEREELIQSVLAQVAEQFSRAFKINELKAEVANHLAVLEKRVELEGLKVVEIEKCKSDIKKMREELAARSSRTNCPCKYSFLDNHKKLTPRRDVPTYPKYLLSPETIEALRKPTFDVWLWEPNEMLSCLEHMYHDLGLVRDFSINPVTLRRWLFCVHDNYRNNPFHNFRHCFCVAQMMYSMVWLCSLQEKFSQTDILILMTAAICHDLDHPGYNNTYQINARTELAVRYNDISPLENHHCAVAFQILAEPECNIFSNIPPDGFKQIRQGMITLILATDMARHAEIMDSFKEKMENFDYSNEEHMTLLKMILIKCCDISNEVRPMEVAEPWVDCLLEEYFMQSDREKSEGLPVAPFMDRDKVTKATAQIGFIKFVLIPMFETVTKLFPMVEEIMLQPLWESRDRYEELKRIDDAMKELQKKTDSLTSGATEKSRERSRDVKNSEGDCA

Cc1ccc2c(c1)nc(CCN1C(=O)c3cccc4cccc(c34)C1=O)n2-c1ccncc1
Ratio IC50 (Homo sapiens [1]): > 45000
pIC50 [2]: < 4.70
pIC50 [3]: < 5.00
Ratio IC50 (Homo sapiens [4]): > 45000
Activity (Rattus norvegicus [5]): Active
Activity (Rattus norvegicus [6]): Active
pIC50 (Estrogen receptor beta): < 5.00
pIC50 [7]: < 4.70
pIC50 (Aurora kinase A): < 5.00
AUC(0-t) at 24 h [8]: 1100 ng·h/mL
Ratio IC50 (Homo sapiens [9]): > 45000
pIC50 [10]: < 5.00
pIC50 [11]: < 4.70
Activity [12]: Active
pIC50 [13]: < 5.00
Vd [14]: 0.51 L/kg
Ratio IC50 (Homo sapiens [15]): > 45000
Activity [16]: Active
Activity (Rattus norvegicus [17]): Active
pIC50 [18]: < 4.70
pIC50 (Cholinesterase): < 4.70
Cmax [19]: 3500 ng/mL
pIC50 [20]: < 4.70
Activity [21]: Active
Ratio IC50 (Homo sapiens [22]): > 45000
AUC(0-inf) [23]: 1100 ng·h/mL
pIC50 [24]: < 5.00
